Laboratory results taken from ChEMBL document CHEMBL5230177, “Inactivation of myostatin by photooxygenation using functionalized d-peptides” (RSC Med Chem, 2023).
pIC50: −log10 of the molar value. Activity calls are given as the source filed them. The calls are words filed in the database; no cut-off is given here.

Legend:
[1] = system: chymotrypsin (Bos taurus); test: Stability of the compound assessed as chymotrypsin (bovine pancreas)-mediated drug degradation by measuring residual ratio at 100 uM measured after 1 hr by HPLC analysis
[2] = system: chymotrypsin (Bos taurus); test: Stability of the compound assessed as chymotrypsin (bovine pancreas)-mediated drug degradation by measuring cleavage at Leu21-Arg22 residue at 100 uM measured for 3 hrs by MALDI-TOF-MS analysis
[3] = system: trypsin (Sus scrofa); test: Stability of the compound assessed as trypsin (porcine pancreas)-mediated drug degradation at 100 uM measured after 3 hrs by MALDI-TOF-MS analysis
[4] = system: chymotrypsin (Bos taurus); test: Stability of the compound assessed as chymotrypsin (bovine pancreas)-mediated drug degradation by measuring cleavage at Tyr7-Ser8 residue at 100 uM measured for 3 hrs by MALDI-TOF-MS analysis
[5] = molecular target: T1, Growth/differentiation factor 8 (Homo sapiens, UniProt O14793); test: Photo-oxygenation mediated inactivation of human recombinant Myostatin expressed in Escherichia coli cells photoirradiated for 30 mins using LED followed by incubation with luciferase reporter transfected HEK293 cells for 4 hrs by luciferase reporter gene assay
T1 sequence (O14793 whole entry): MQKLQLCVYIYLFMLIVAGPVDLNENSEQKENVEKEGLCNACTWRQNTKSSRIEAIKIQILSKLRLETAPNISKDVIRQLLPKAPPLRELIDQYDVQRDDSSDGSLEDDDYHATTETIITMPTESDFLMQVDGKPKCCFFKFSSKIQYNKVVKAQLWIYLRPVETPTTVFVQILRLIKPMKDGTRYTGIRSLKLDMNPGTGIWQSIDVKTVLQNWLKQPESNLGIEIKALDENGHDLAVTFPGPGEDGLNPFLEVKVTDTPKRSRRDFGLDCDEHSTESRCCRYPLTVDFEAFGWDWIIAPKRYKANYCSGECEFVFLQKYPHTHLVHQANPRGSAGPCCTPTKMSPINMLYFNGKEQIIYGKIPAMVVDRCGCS
In short: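 Myostatin (1 μM in 10 mM phosphate, pH 7.4, with or without peptide) diluted in serum-free DMEM to 0.6 nM, irradiated at 730 nm for 30 min, then added to HEK293 cells. Cells were transfected 24 h with SBE-luc2P reporter plus TK-Renilla control, then held 8 h in serum/phenol red-free DMEM. Exposure 4 h, PBS wash, dual-luciferase read-out. Triplicate, mean ± s.d. (n = 3), Tukey's test.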

[6] = molecular target: Growth/differentiation factor 8 (Homo sapiens) (UniProt O14793); test: Photo-oxygenation of human recombinant Myostatin expressed in Escherichia coli cells assessed as oxygen adduct formation in myostatin peak fragment 79-90 at 3 uM measured after photoirradiation for 30 mins using LED by MALDI-TOF-MS analysis
In short: (§1)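 Myostatin stock (8 μM in 1 mM HCl) diluted to 1 μM in 10 mM phosphate, pH 7.4. Functionalized peptide (final 3 μM) or methylene blue (final 1 μM) added. Irradiated 30 min with 730 nm LED (14 mW) at room temperature. Then 50 mM DTT reduction (37 °C, 0.5 h), Lys-C digestion (1/20 w/w, 37 °C, 2.5 h), ZipTip desalting, MALDI-TOF MS of fragments.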

[7] = molecular target: Amyloid-beta precursor protein (Homo sapiens) (UniProt P05067); test: Photo-oxygenation of human Amyloid beta (1 to 42) assessed as oxygen adduct formation at 3 uM measured after photoirradiation for 30 mins using LED by MALDI-TOF-MS analysis
In short: (§2)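 Aβ1-42 formed in situ from isopeptide stock (250 μM in 0.1% TFA, ultracentrifuged), diluted to 20 μM in 10 mM phosphate, pH 7.4. Functionalized peptide (final 3 μM) or methylene blue (final 1 μM) added. Irradiated with 730 nm LED (14 mW, 3–5 cm) at room temperature. Reduced with 50 mM DTT (37 °C, 0.5 h), Lys-C digested (1/20 w/w, 37 °C, 2.5 h), desalted, analysed by MALDI-TOF MS.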

[8] = molecular target: Growth/differentiation factor 8 (Homo sapiens) (UniProt O14793); test: Photo-oxygenation of human recombinant Myostatin expressed in Escherichia coli cells assessed as oxygen adduct formation in myostatin peak fragment 55-78 at 3 uM measured after photoirradiation for 30 mins using LED by MALDI-TOF-MS analysis
In short: as §1

[9] = system: HEK293; test: Phototoxicity against human HEK293 cells assessed as reduction in cell viability at 3 uM photoirradiated for 30 mins using LED followed by incubation with compound for 24 hrs by WST-1 assay; format: toxicity, cell-based; details: hek293, 24.5 h, time 1470 min
In short: (§3)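 HEK293 cells grown in DMEM with 10% FBS and non-essential amino acids at 37 °C, 5% CO2, seeded 2.0×10^4 cells/well. After 48 h, medium switched to serum- and phenol red-free DMEM containing 3 μM peptide or methylene blue. Cells irradiated with LED (λmax 730 nm, 30 min), then incubated 24 h. Viability read by WST-1; Student's t-test.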

[10] = molecular target: Growth/differentiation factor 8 (Homo sapiens) (UniProt O14793); test: Photo-oxygenation of human recombinant Myostatin expressed in Escherichia coli cells assessed as oxygen adduct formation in myostatin peak fragment 40-54 at 3 uM measured after photoirradiation for 30 mins using LED by MALDI-TOF-MS analysis
In short: as §1

[11] = system: HEK293; test: Cytotoxicity against human HEK293 cells assessed as reduction in cell viability at 3 uM incubated for 24 hrs by WST-1 assay; format: toxicity, cell-based; details: hek293, 24 h
[12] = molecular target: Growth/differentiation factor 8 (Homo sapiens) (UniProt O14793); test: Inactivation of human recombinant Myostatin expressed in Escherichia coli cells at 300 nM incubated with luciferase reporter transfected HEK293 cells for 4 hrs by luciferase reporter gene assay
[13] = Phototoxicity against human HEK293 cells assessed as cell viability at 3 uM photoirradiated for 30 mins using LED followed by incubation with compound for 24 hrs by WST-1 assay; format: toxicity, cell-based; details: time 1470 min, read-out: Activity
In short: as §3

[14] = molecular target: Amyloid-beta precursor protein (Homo sapiens) (UniProt P05067); test: Photo-oxygenation of human Amyloid beta (1 to 42) assessed as oxygen adduct formation at 1 uM measured after photoirradiation for 30 mins using LED by MALDI-TOF-MS analysis
In short: as §2

[15] = molecular target: Growth/differentiation factor 8 (Homo sapiens) (UniProt O14793); test: Photo-oxygenation of human recombinant Myostatin expressed in Escherichia coli cells assessed as oxygen adduct formation at 1 uM measured after photoirradiation for 30 mins using LED by MALDI-TOF-MS analysis
In short: as §1

Sequence of Amyloid-beta precursor protein (Homo sapiens) (P05067 whole entry): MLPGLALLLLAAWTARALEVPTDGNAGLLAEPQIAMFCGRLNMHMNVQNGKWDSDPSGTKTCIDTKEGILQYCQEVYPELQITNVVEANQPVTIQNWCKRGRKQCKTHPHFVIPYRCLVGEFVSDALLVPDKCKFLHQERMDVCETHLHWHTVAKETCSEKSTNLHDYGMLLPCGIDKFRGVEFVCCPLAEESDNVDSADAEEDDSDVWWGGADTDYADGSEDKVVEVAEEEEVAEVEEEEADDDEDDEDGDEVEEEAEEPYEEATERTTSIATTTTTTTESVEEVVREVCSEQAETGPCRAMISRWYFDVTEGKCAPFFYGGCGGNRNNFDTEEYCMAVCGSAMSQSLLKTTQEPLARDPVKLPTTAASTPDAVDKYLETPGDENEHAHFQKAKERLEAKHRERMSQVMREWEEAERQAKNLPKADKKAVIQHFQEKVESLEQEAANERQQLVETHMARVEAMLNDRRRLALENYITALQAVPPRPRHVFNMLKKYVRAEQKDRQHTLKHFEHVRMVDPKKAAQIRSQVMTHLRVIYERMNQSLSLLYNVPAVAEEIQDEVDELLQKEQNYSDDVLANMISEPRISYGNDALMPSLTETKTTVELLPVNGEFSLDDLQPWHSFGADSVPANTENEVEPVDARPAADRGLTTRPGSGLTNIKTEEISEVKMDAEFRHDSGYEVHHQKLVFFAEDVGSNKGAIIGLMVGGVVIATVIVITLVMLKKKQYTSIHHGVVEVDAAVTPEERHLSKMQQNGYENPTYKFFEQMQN

SMILES | Activity [6] | Activity [7] | Activity [8] | Activity [9] | Activity [10] | also measured
CC[C@H](C)[C@H](NC(=O)[C@H](C)NC(=O)[C@H](CCC(=O)O)NC(=O)[C@@H](NC(=O)[C@H](CCCNC(=N)N)NC(=O)[C@H](CO)NC(=O)[C@H](Cc1ccc(O)cc1)NC(=O)[C@H](CCCNC(=N)N)NC(=O)[C@@H](NC(=O)[C@H](CC(N)=O)NC(=O)[C@H](CCC(N)=O)NC(=O)[C@H](CCCNC(=N)N)NC(=O)CC(c1ccccc1)c1ccccc1)[C@@H](C)O)[C@@H](C)CC)C(=O)N[C@@H](CCCCN)C(=O)N[C@H](C(=O)N[C@@H](Cc1cn(CCN2CCCc3cc(/C=C/C4=C(Br)C(/C=C/c5cc6c7c(c5)CCCN7CCC6)=[O+][B-](F)(C(F)(F)F)O4)ccc32)nn1)C(=O)N[C@H](C(=O)N[C@@H](CC(C)C)C(=O)N[C@@H](CO)C(=O)N[C@@H](CCCCN)C(=O)N[C@@H](CC(C)C)C(=O)N[C@@H](CCCNC(=N)N)C(=O)N[C@@H](CC(C)C)C(=O)O)[C@@H](C)CC)[C@@H](C)CC (stereo not given in full) | – | – | – | – | – | remaining at 1 h, 100 µM [1]: 13%; Stability [2]: Unstable; Stability [3]: Unstable; Stability [4]: Unstable; pIC50 [5]: 8.68
CC[C@@H](C)[C@@H](NC(=O)[C@@H](CCCNC(=N)N)NC(=O)[C@@H](CCc1ccccc1)NC(=O)[C@H](NC(=O)[C@@H](CCCCN)NC(=O)[C@H](NC(=O)[C@@H](CCCNC(=N)N)NC(=O)[C@H](NC(=O)[C@@H](Cc1ccc2ccccc2c1)NC(=O)[C@@H](CCCNC(=N)N)NC(=O)[C@@H](Cc1cn(CCN2CCCc3cc(/C=C/C4=C(Br)C(/C=C/c5cc6c7c(c5)CCCN7CCC6)=[O+][B-](F)(C(F)(F)F)O4)ccc32)nn1)NC(=O)[C@H](NC(=O)[C@@H](CCCNC(=N)N)NC(=O)[C@H](N)CC(C)C)C1CCCCC1)[C@H](C)CC)C1CCCCC1)[C@H](C)CC)C(=O)N[C@H](Cc1ccc(O)cc1)C(=O)N[C@H](CCc1ccccc1)C(N)=O (stereo not given in full) | Active | inactive | Active | Non-Toxic | inactive | –
CN(C)c1ccc2nc3ccc(N(C)C)cc3[s+]c2c1.[Cl-] [METHYLENE BLUE ANHYDROUS] | – | – | – | – | – | Activity [11]: Non-Toxic
CC[C@@H](C)[C@@H](NC(=O)[C@@H](CCCNC(=N)N)NC(=O)[C@@H](CCc1ccccc1)NC(=O)[C@H](NC(=O)[C@@H](CCCCN)NC(=O)[C@H](NC(=O)[C@@H](Cc1cn(CCN2CCCc3cc(/C=C/C4=C(Br)C(/C=C/c5cc6c7c(c5)CCCN7CCC6)=[O+][B-](F)(C(F)(F)F)O4)ccc32)nn1)NC(=O)[C@H](NC(=O)[C@@H](Cc1ccc2ccccc2c1)NC(=O)[C@@H](CCCNC(=N)N)NC(=O)[C@@H](CCCCN)NC(=O)[C@H](NC(=O)[C@@H](CCCNC(=N)N)NC(=O)[C@H](N)CC(C)C)C1CCCCC1)[C@H](C)CC)C1CCCCC1)[C@H](C)CC)C(=O)N[C@H](Cc1ccc(O)cc1)C(=O)N[C@H](CCc1ccccc1)C(N)=O (stereo not given in full) | Active | inactive | Active | Non-Toxic | inactive | –
CC[C@@H](C)[C@@H](NC(=O)[C@@H](CCCNC(=N)N)NC(=O)[C@@H](CCc1ccccc1)NC(=O)[C@H](NC(=O)[C@@H](CCCCN)NC(=O)[C@H](NC(=O)[C@@H](CCCNC(=N)N)NC(=O)[C@H](NC(=O)[C@@H](Cc1ccc2ccccc2c1)NC(=O)[C@@H](CCCNC(=N)N)NC(=O)[C@@H](CCCCN)NC(=O)[C@H](NC(=O)[C@@H](CCCNC(=N)N)NC(=O)[C@H](N)CC(C)C)C1CCCCC1)[C@H](C)CC)C1CCCCC1)[C@H](C)CC)C(=O)N[C@H](Cc1ccc(O)cc1)C(=O)N[C@H](Cc1cn(CCN2CCCc3cc(/C=C/C4=C(Br)C(/C=C/c5cc6c7c(c5)CCCN7CCC6)=[O+][B-](F)(C(F)(F)F)O4)ccc32)nn1)C(N)=O (stereo not given in full) | Active | inactive | Active | Non-Toxic | inactive | –
CC[C@@H](C)[C@@H](NC(=O)[C@@H](Cc1cn(CCN2CCCc3cc(/C=C/C4=C(Br)C(/C=C/c5cc6c7c(c5)CCCN7CCC6)=[O+][B-](F)(C(F)(F)F)O4)ccc32)nn1)NC(=O)[C@@H](CCc1ccccc1)NC(=O)[C@H](NC(=O)[C@@H](CCCCN)NC(=O)[C@H](NC(=O)[C@@H](CCCNC(=N)N)NC(=O)[C@H](NC(=O)[C@@H](Cc1ccc2ccccc2c1)NC(=O)[C@@H](CCCNC(=N)N)NC(=O)[C@@H](CCCCN)NC(=O)[C@H](NC(=O)[C@@H](CCCNC(=N)N)NC(=O)[C@H](N)CC(C)C)C1CCCCC1)[C@H](C)CC)C1CCCCC1)[C@H](C)CC)C(=O)N[C@H](Cc1ccc(O)cc1)C(=O)N[C@H](CCc1ccccc1)C(N)=O (stereo not given in full) | Active | inactive | Active | Non-Toxic | inactive | –
CC[C@@H](C)[C@@H](NC(=O)[C@@H](CCCNC(=N)N)NC(=O)[C@@H](CCc1ccccc1)NC(=O)[C@H](NC(=O)[C@@H](CCCCN)NC(=O)[C@H](NC(=O)[C@@H](CCCNC(=N)N)NC(=O)[C@H](NC(=O)[C@@H](Cc1ccc2ccccc2c1)NC(=O)[C@@H](CCCNC(=N)N)NC(=O)[C@@H](CCCCN)NC(=O)[C@H](NC(=O)[C@@H](CCCNC(=N)N)NC(=O)[C@H](N)CC(C)C)C1CCCCC1)[C@H](C)CC)C1CCCCC1)[C@H](C)CC)C(=O)N[C@H](Cc1ccc(O)cc1)C(=O)N[C@H](CCc1ccccc1)C(N)=O | – | – | – | – | – | inhibition [12]: Active
CN(C)c1ccc2nc3ccc(=[N+](C)C)cc-3sc2c1 [METHYLENE BLUE ANHYDROUS] | – | – | – | – | – | viability at 24.5 h, 3 µM [13]: 21%; Activity [14]: Active; Activity [15]: Active
